What follows are compounds tested against T1, Diacylglycerol lipase-alpha (Homo sapiens, UniProt Q9Y4D2) (assay: Inhibition of full-length human DAGLalpha expressed in HEK293T cell membranes using para-nitrophenylbutyrate by colorimetric assay).
T1 sequence (Q9Y4D2 whole entry): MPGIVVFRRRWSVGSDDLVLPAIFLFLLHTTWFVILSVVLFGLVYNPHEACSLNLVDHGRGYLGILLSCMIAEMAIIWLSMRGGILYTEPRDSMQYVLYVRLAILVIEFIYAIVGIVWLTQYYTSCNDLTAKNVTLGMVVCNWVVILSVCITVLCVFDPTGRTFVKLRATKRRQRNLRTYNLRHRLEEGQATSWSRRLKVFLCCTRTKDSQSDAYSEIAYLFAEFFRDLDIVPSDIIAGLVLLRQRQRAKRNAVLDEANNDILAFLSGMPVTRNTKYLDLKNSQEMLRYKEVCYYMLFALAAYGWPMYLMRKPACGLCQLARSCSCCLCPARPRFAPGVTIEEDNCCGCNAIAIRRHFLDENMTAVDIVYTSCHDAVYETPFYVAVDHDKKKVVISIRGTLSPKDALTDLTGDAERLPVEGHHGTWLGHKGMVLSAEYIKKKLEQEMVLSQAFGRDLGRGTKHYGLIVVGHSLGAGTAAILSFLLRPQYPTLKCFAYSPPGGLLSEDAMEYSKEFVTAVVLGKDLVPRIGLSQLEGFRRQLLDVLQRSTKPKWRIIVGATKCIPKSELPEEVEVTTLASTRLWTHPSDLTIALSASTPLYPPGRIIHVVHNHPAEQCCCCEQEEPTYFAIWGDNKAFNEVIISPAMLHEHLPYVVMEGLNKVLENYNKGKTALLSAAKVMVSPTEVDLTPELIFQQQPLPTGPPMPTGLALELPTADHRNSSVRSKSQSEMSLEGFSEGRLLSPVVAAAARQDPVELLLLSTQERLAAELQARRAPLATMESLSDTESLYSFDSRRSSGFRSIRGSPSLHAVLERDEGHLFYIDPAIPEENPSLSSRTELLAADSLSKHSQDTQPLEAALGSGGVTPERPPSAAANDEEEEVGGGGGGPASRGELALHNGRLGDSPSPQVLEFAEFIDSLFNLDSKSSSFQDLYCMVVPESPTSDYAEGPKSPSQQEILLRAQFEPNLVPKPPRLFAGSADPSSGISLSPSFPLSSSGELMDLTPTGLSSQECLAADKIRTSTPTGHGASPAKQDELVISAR
Type: cell-based, HEK-293T
Summary of the method: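 Membranes from HEK293T cells transiently transfected with full-length human DAGL-α (pcDNA3.1; PEI transfection, harvested at 72 h), diluted to 0.05 μg/μL final protein in 50 mM HEPES pH 7.2. Screen at 10 μM in duplicate; dose response by 10-fold serial dilution.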

| Compound | IC50 [nM] |
| --- | --- |
| O=C(CCCCCCc1ccccc1)c1nc(C(F)(F)F)co1 | 214 |
| O=C(CCCCCCc1ccccc1)c1ncc(-c2cccs2)s1 | > 10000 |
| CC(C)(C)C(=O)c1coc(C(=O)CCCCCCc2ccccc2)n1 | 479 |
| CCCCCCCCCCCCCC(=O)c1nc2ncccc2o1 | 74.1 |
| O=C(CCCCCCc1ccccc1)c1ncc(-c2ccc(C(F)(F)F)cn2)o1 | > 10000 |
| O=C(CCCCCc1ccccc1)c1nc2cc(F)ccc2o1 | 1410 |
| O=C(CCCCCCc1ccccc1)c1nc(I)co1 | 2340 |

The next lines start with the values.

| IC50 [nM] | Compound |
| --- | --- |
| > 10000 | COc1ccc(-c2cnc(C(=O)CCCCCCc3ccccc3)o2)nc1 |
| 123 | CC(=O)c1coc(C(=O)CCCCCCc2ccccc2)n1 |
| > 10000 | COC(=O)c1nnc(C(=O)CCCCCCc2ccccc2)[nH]1 |
| > 10000 | O=C(CCCCCc1ccccc1)c1nc2ccccc2s1 |
